This note sets out measurements from ChEMBL document CHEMBL1122868, “New antiallergic pyrano [3,2-g]quinoline-2,8-dicarboxylic acids with potential for the topical treatment of asthma” (1985).

Calls of active or inactive are those of the source. The rule behind the calls is not given here.

As a reminder, the inhibition in vivo is the change of the read-out against control, counted positive when it falls. Broadly, the IC30 is the point of the concentration-response curve where the effect stands at 30%.

The species named for assay [1] is Rattus norvegicus. Nature of the assay: Inhibitory dose by PCA test […]. It is filed as functional. The settings on record: read-out: ID50 (the source's name). A digest of the protocol:
(§1)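 Rat passive cutaneous anaphylaxis. Female rats (100 g) sensitized intradermally with 0.1 mL rat anti-egg albumin reaginic serum diluted in saline. After 24 h, rats were challenged i.v. with egg albumin, Evans Blue and saline, with the compound in saline given in the same injection. Reactions measured at 20 min; groups of five. ID50 taken from a log-dose regression of 20–80% inhibition.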

Assay [2] is filed under the species Rattus norvegicus. Description: Potency ratio to that of sodium cromoglycate (1.0) using PCA test. The class given is functional. A digest of the protocol:
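Passive cutaneous anaphylaxis in female rats sensitized with reaginic anti-egg albumin serum and challenged i.v. at 24 h with antigen plus Evans Blue. Compound in saline was co-injected with antigen; groups of five. Sodium cromoglycate ID50 was determined in each experiment. Potency ratio = ID50(sodium cromoglycate)/ID50(compound), with ID50s from regression lines of inhibition against log dose.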

The subject of assay [3] is Canis familiaris. Description: Percent inhibition by dog hypotension screen assay at 10 ug/Kg per min for 15 min. The class given is functional. The note with it: Canis lupus familiaris, 0.25 h.
Assay [4] deals with Canis familiaris. Description: Activity index by dog hypotension screen assay at 10 ug/Kg per min for 15 min. The class given is functional, Canis lupus familiaris.
Assay [5] is filed under the species Rattus norvegicus. Nature of the assay: Ability to inhibit histamine release from rat peritoneal mast cells. The class given is functional.
In assay [6] the test system is Monkey. Description: (§2) Ability to inhibit histamine release from monkey lung lavage cells. It is filed as functional. The settings on record: Cercopithecidae, in Primates.
The subject of assay [7] is Monkey. Described as §2. The class given is functional, Cercopithecidae.
For assay [8], the species on record is Canis familiaris. Description: Relative activity in dog hypotension. The class given is functional, Canis lupus familiaris.
The species named for assay [9] is Rattus norvegicus. Nature of the assay: Compound was evaluated to induce phosphorylation of the 78000 molecular weight mast cell protein; Active to induce phosphorylation. It is filed as functional.
The species named for assay [10] is Rattus norvegicus. Nature of the assay: Ability to inhibit histamine release from rat peritoneal mast cells using PCA assay. It is filed as functional. A digest of the protocol:
as §1

Assay [11] deals with Canis familiaris. Description: Activity index was evaluated by dog hypotension screen assay at 20 ug/Kg per min for 15 min. The class given is functional, Canis lupus familiaris.

With `CCCc1c2nccc(Cl)c2cc2c(=O)cc(C(=O)[O-])oc12.[Na+]`, the ED50 in the assay listed under Rattus norvegicus [1] came out at 5.38 mg/kg. In the assay filed under Rattus norvegicus [2], the Potency ratio is 0.2. Also, in the assay on Canis familiaris [3], the inhibition in vivo at 10 µg/kg/min was determined as 48%. The Activity index with Canis familiaris [4] was 4.8.
In the case of `CCCc1c(C(=O)[O-])nc2c(CCC)c3oc(C(=O)[O-])cc(=O)c3cc2c1O.[Na+].[Na+]`, the ED50 in the assay filed under Rattus norvegicus [1] amounted to 0.14 mg/kg. Further, the Potency ratio in the assay listed under Rattus norvegicus [2] is given as 10.9. This compound also returned an inhibition in vivo at 10 µg/kg/min in the assay with Canis familiaris [3] of 6%. This compound also showed an Activity index in the assay on Canis familiaris [4] of 0.6.
Regarding `CCn1c(C(=O)[O-])cc(=O)c2cc3c(=O)cc(C(=O)[O-])oc3cc21.[Na+].[Na+]`, in the assay listed under Rattus norvegicus [1], the ED50 amounted to 10 mg/kg. Moreover, the Potency ratio in the assay filed under Rattus norvegicus [2] is listed as 0.16. Further, in the assay on Canis familiaris [3], the inhibition in vivo at 10 µg/kg/min came to 76%. In the assay with Canis familiaris [4], this compound registered an Activity index of 7.6.
For `CCCc1c2nc(C(=O)[O-])ccc2cc2c(=O)cc(C(=O)[O-])oc12.[Na+].[Na+]`, in the assay listed under Rattus norvegicus [1], the ED50 is 7.11 mg/kg. Moreover, the Potency ratio in the assay listed under Rattus norvegicus [2] came to 0.35. For the same compound, the inhibition in vivo at 10 µg/kg/min in the assay with Canis familiaris [3] stood at 38%. This compound also came in with an Activity index in the assay on Canis familiaris [4] of 3.8.
With `CCCc1c2oc(C(=O)[O-])cc(=O)c2cc2c(=O)cc(C(=O)[O-])n(CC)c12.[Na+].[Na+]` [NEDOCROMIL SODIUM], the values for the Potency in the assay listed under Rattus norvegicus [5], in the assay filed under Rattus norvegicus [9] and in the assay filed under Rattus norvegicus [10] were 1, “Active to induce phosphorylation” and 1.1, respectively. The ED50 in the assay listed under Rattus norvegicus [1] stood at 0.95 mg/kg. Further, the IC30 in the assay with Monkey [6] was determined as 5.2 µM. Moreover, the Potency ratio in the assay filed under Rattus norvegicus [2] came to 1.1. In the assay on Monkey [7], the Relative potency is 190. This compound also registered a Relative activity in the assay listed under Canis familiaris [8] of 1.9. This compound also returned an inhibition in vivo at 10 µg/kg/min in the assay on Canis familiaris [3] of 60%. The compound also showed an Activity index with Canis familiaris [4] of 6.
With `CC=Cc1c2oc(C(=O)O)cc(=O)c2cc2c(=O)cc(C(=O)O)n(CC)c12`, the inhibition in vivo at 10 µg/kg/min in the assay on Canis familiaris [3] was determined as 84%.
As to `CCCc1c2nc(C(=O)[O-])cc(Sc3ccccc3)c2cc2c(=O)cc(C(=O)[O-])oc12.[Na+].[Na+]`, the ED50 in the assay listed under Rattus norvegicus [1] worked out at 1.87 mg/kg. Moreover, the Potency ratio in the assay listed under Rattus norvegicus [2] was found to be 1.78. Besides, in the assay on Canis familiaris [3], the inhibition in vivo at 10 µg/kg/min was 66%. In addition, the Activity index in the assay with Canis familiaris [4] is on record as 6.6.
In the case of `C=CCc1c2nc(C(=O)[O-])cc(Cl)c2cc2c(=O)cc(C(=O)[O-])oc12.[Na+].[Na+]`, in the assay filed under Rattus norvegicus [1], the ED50 amounted to 2.4 mg/kg. In addition, the Potency ratio in the assay filed under Rattus norvegicus [2] was 1.09. Also, the inhibition in vivo at 10 µg/kg/min in the assay on Canis familiaris [3] was 21%. Moreover, the Activity index in the assay on Canis familiaris [4] stood at 2.1.
Take `CCCc1c2oc(C(=O)[O-])cc(=O)c2cc2c(=O)cc(C(=O)[O-])n(C)c12.[Na+].[Na+]`: in the assay filed under Rattus norvegicus [1], the ED50 was 0.21 mg/kg. Moreover, the Potency ratio in the assay listed under Rattus norvegicus [2] came to 6.6. For the same compound, the inhibition in vivo at 10 µg/kg/min in the assay on Canis familiaris [3] came to 55%. Further, the Activity index with Canis familiaris [4] is 5.5.
Take `O=C([O-])c1cc(O)c2cc3c(=O)cc(C(=O)[O-])oc3cc2n1.[Na+].[Na+]`: in the assay listed under Rattus norvegicus [1], the ED50 came to 0.22 mg/kg. Also, in the assay listed under Rattus norvegicus [2], the Potency ratio is listed as 11.6. The inhibition in vivo at 10 µg/kg/min in the assay on Canis familiaris [3] was 78%. For the same compound, the Activity index with Canis familiaris [4] came to 7.8.
Consider `CCCc1c2nc(C(=O)[O-])cc(S(=O)(=O)c3ccccc3)c2cc2c(=O)cc(C(=O)[O-])oc12.[Na+].[Na+]`, for which the ED50 in the assay listed under Rattus norvegicus [1] was 0.3 mg/kg. In the assay filed under Rattus norvegicus [2], the Potency ratio worked out at 9.9. This compound also had an inhibition in vivo at 10 µg/kg/min in the assay on Canis familiaris [3] of 39%. Also, the Activity index in the assay with Canis familiaris [4] came out at 3.9.
Turning to `CCCc1c2nc(C(=O)[O-])cc(N3CCCC3)c2cc2c(=O)cc(C(=O)[O-])oc12.[Na+].[Na+]`, the ED50 in the assay filed under Rattus norvegicus [1] stood at 0.86 mg/kg. Besides, the Potency ratio in the assay filed under Rattus norvegicus [2] was determined as 4.13. This compound gave an inhibition in vivo at 10 µg/kg/min in the assay with Canis familiaris [3] of 57%. In the assay on Canis familiaris [4], the Activity index worked out at 5.7.
`CCCc1c2nc(C(=O)[O-])cc(Nc3ccccc3)c2cc2c(=O)cc(C(=O)[O-])oc12.[Na+].[Na+]` showed an Activity index in the assay with Canis familiaris [11] of 3. In the assay filed under Rattus norvegicus [1], the ED50 is 0.57 mg/kg. Further, the Potency ratio in the assay listed under Rattus norvegicus [2] worked out at 3.47.
`CCCc1c2nc(C(=O)[O-])cc(O)c2cc2c(=O)cc(C(=O)[O-])oc12.[Na+].[Na+]`: the ED50 in the assay filed under Rattus norvegicus [1] came to 0.03 mg/kg. Moreover, in the assay filed under Rattus norvegicus [2], the Potency ratio turned out to be 80. The same compound displayed an inhibition in vivo at 10 µg/kg/min with Canis familiaris [3] of 65%. The compound further came in with an Activity index in the assay on Canis familiaris [4] of 6.5.
`Cc1c2nc(C(=O)[O-])cc(O)c2cc2c(=O)cc(C(=O)[O-])oc12.[Na+].[Na+]`: the ED50 in the assay listed under Rattus norvegicus [1] came to 0.11 mg/kg. Besides, in the assay listed under Rattus norvegicus [2], the Potency ratio stood at 12.7. This compound also displayed an inhibition in vivo at 10 µg/kg/min in the assay on Canis familiaris [3] of 66%. The Activity index in the assay on Canis familiaris [4] is given as 6.6.
For the compound `CCCc1c2nc(C(=O)[O-])cc(SCC)c2cc2c(=O)cc(C(=O)[O-])oc12.[Na+].[Na+]`, the ED50 in the assay listed under Rattus norvegicus [1] was 0.14 mg/kg. The Potency ratio in the assay listed under Rattus norvegicus [2] was 11.1. For the same compound, the inhibition in vivo at 10 µg/kg/min in the assay with Canis familiaris [3] was determined as 59%. This compound showed an Activity index in the assay with Canis familiaris [4] of 5.9.
